High-throughput results from PubChem.
This is a sample that favours compounds with a hit; in the whole collection about 2.5% have one here.
NR1D1 modulator – modulators of human Rev-erb alpha DNA binding; activity, % at 10 µM; Rev-erbα–FITC-DNA binding, fluorescence polarization, 90 min; P20393; hit rate 0.79% among 370,000;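 active = activity above about 14%, limit read from the data; passing the limit was not always enough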
Target sequence (P20393 whole entry, looked up): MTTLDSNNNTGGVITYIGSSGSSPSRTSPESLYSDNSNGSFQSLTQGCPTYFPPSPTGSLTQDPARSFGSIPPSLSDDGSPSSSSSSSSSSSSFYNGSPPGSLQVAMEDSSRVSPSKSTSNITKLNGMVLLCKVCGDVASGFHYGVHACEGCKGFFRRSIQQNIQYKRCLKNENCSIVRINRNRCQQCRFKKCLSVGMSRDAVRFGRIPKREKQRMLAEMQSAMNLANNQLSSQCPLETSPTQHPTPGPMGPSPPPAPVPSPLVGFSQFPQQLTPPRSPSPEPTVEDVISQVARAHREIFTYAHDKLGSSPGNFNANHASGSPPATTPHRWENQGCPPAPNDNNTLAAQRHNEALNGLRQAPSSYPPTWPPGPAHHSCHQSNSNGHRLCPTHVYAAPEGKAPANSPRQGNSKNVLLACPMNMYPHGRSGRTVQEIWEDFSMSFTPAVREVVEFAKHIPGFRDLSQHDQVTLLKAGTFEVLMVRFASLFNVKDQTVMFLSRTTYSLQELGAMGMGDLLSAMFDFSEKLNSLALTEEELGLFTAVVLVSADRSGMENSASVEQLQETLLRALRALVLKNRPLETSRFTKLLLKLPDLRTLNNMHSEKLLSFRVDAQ
PG9 Ab binder – small molecules binding HIV-1 gp120 antibody PG9; inhibition, % at 6.7 µM; hit rate 0.43% among 360,000; TR-FRET gp120-PG9 antibody binding; in the data active = inhibition above about 8.5%
MC4R barr agon – human MC4R agonism via beta-arrestin; hit rate 0.98% among 360,000; AID 540308; activation, % at 8.9 µM; P32245; U2OS MC4R beta-arrestin complementation, luminescence; percent of melanotan II response, DMSO zero;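 active = activation above a per-plate cutoff, the mean activation of sample wells on that plate plus 3 SD, cut at about 8% in these data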
NTR1 ag – NTR1 (human) agonism. NTR1-U2OS beta-arrestin-GFP spot imaging, agonist mode. hit rate 0.17% among 330,000. activation, % at 20 µM. AID 493036;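 active = activation at or above 40% of the spot to cytoplasm intensity ratio, with at least 20 cells analyzed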
MC4R antagonist – antagonists of human melanocortin 4 receptor (MC4R); P32245; MC4R-expressing cells, MTII-stimulated cAMP, LANCE TR-FRET; inhibition, % at 6.5 µM; hit rate 0.48% among 360,000;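 active = inhibition above its plate's cutoff, the mean of tested wells on that plate plus 3 SD, cut at about 29% in these data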
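Test system: U2OS cells stably expressing human melanocortin 4 receptor (MC4R); also added: Melanotan II challenge; compound: 6.5 µM single dose; timing: 30-min compound preincubation, 1-h Melanotan II challenge, 1-h detection, room temperature; signal: Eu-cAMP/anti-cAMP TR-FRET, emission 671 nm; repeats: one well per compound, no replicates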
NTR1 ag conf – confirmation of agonists of human NTR1; shares compounds with NTR1 ag; NTR1-U2OS beta-arrestin-GFP translocation imaging; activation, % at 20 µM; hit rate 38% among 480;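 active = mean activation at 20 µM of at least 40%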
U2OS cAMP counter – counter-screen for MC4R antagonists: nonselective cAMP signaling inhibitors. hit rate 26% among 1,600. shares compounds with MC4R antagonist. parental U2OS, forskolin cAMP, LANCE TR-FRET. inhibition, % at 6.5 µM;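 active = mean inhibition over triplicates above the low-control well mean plus 3 SD, set per campaign, cut at about 13% in these data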;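 also: signal is single emission at 671 nm which falls as cellular cAMP rises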
MC4R antag conf – human MC4R cAMP antagonism confirmation | shares compounds with MC4R antagonist | inhibition, % at 6.5 µM | MC4R-expressing cells, MTII-stimulated cAMP, TR-FRET | hit rate 27% among 1,600; in the data active = inhibition above about 29%
MC4R barr conf – human MC4R beta-arrestin agonism confirmation; shares compounds with MC4R barr agon; U2OS MC4R beta-arrestin recruitment, luminescence; scaled DMSO 0%, Melanotan II 100%; activation, % at 8.9 µM; hit rate 31% among 2,400; AID 602192;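 active = mean activation across replicates above the hit cutoff set in the earlier primary screen, cut at about 8% in these data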
MOR-DOR barr ag – OPRM1-OPRD1 heterodimer agonism counter-screen | shares compounds with MC4R barr agon | hit rate 5.8% among 2,400 | AID 602194 | activation, % at 9.2 µM | U2OS PathHunter beta-arrestin, beta-gal luminescence; percent of deltorphin B response, DMSO zero;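 active = mean activation across replicates exceeds the hit threshold derived in the earlier primary screen, cut at about 18% in these data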
Each line names hits and unclear results; the compound was inactive in the other large screens (follow-up assays come after a bar, where shown).

Cc1ccc(C(=O)N[C@@H](C)CN2C3=NC[C@H](Cc4ccccc4)N3C[C@H]2Cc2ccc(O)cc2)cc1Br	NTR1 ag 52 (no result: NR1D1 modulator, PG9 Ab binder, MC4R barr agon, MC4R antagonist) | NTR1 ag conf inactive
C=C1C(=O)C(C)=C2C(=O)N3Cc4[nH]c5ccccc5c4CC3(C(=O)OC)C12 (stereo not drawn)	none (no result: PG9 Ab binder, MC4R barr agon, NTR1 ag, MC4R antagonist)
COP(=O)(OC)C(C)NC(=O)OCc1ccccc1 (stereo not drawn)	none (no result: PG9 Ab binder, MC4R barr agon, NTR1 ag, MC4R antagonist)
CC(C)CNC(=O)c1c(N)n(Cc2ccc3c(c2)OCO3)c2nc3ccccc3nc12	MC4R barr agon 11 | MC4R barr conf 9.2 | MOR-DOR barr ag inactive
Nc1ccc(Cl)cc1C(=O)c1ccccc1	NTR1 ag 100 | NTR1 ag conf inactive
CCOC(=O)CC[C@@H]1CC[C@]2(CCCN(Cc3cccnc3)C2)O1	none (no result: PG9 Ab binder, MC4R barr agon, NTR1 ag, MC4R antagonist)
CC(NC(=O)OCc1ccccc1)P(=O)(Oc1ccccc1)Oc1ccccc1 (stereo not drawn)	none (no result: PG9 Ab binder, MC4R barr agon, NTR1 ag, MC4R antagonist)
Cc1ccccc1N1C(=O)NC(=O)/C(=C\c2cnn(-c3ccccc3)c2)C1=O	MC4R antagonist 41 | U2OS cAMP counter 14 | MC4R antag conf inactive
Cc1ccc(C(=O)N[C@@H](C)CN2C3=NC[C@@H](Cc4ccccc4)N3C[C@H]2Cc2ccc(O)cc2)cc1Br	none (no result: MC4R barr agon, MC4R antagonist)
Cc1cc([N+](=O)[O-])c2ccccc2[n+]1[O-]	MC4R antagonist 31 (no result: NR1D1 modulator, PG9 Ab binder) | U2OS cAMP counter inactive | MC4R antag conf 31
CC(C)CCP(=O)(O)O	none (no result: PG9 Ab binder, MC4R barr agon, NTR1 ag, MC4R antagonist)
COc1ccccc1OP(=O)(Nc1ccc(Br)cc1)Oc1ccccc1OC	MC4R barr agon 18 | MC4R barr conf inactive | MOR-DOR barr ag inactive
CCN(CC)c1ccc(N=Cc2c(O)n(Cc3ccco3)c(=O)[nH]c2=O)cc1	MC4R barr agon 11 | MC4R barr conf inactive | MOR-DOR barr ag inactive
COC1CC=C2CCN3CCC4=C(CC(=O)OC4)C23C1 (stereo not drawn)	none (no result: MC4R barr agon, NTR1 ag, MC4R antagonist)
Cc1cc(/C=C2\C(=O)NC(=O)N(Cc3ccco3)C2=O)c(C)n1-c1ccc(O)cc1	MC4R antagonist 30 | U2OS cAMP counter inactive | MC4R antag conf inactive
C[C@H](NC(=O)OCc1ccccc1)C(=O)NC(Cc1ccccc1)P(=O)(Oc1ccccc1)Oc1ccccc1 (stereo partly drawn)	none (no result: PG9 Ab binder, MC4R barr agon, NTR1 ag, MC4R antagonist)
Cc1ccc(/C=C2\C(=O)NC(=O)N(CCc3ccc(F)cc3)C2=O)o1	none
CCCNC(=O)c1c(N)n(Cc2ccc3c(c2)OCO3)c2nc3ccccc3nc12	none (no result: NR1D1 modulator, PG9 Ab binder)
C[C@]12CC[C@H](OS(=O)(=O)O)CC1=CC[C@@H]1[C@@H]2CC[C@]2(C)C(=O)CC[C@@H]12	none
COc1ccc(Oc2cc(NC(=O)c3nn(C)cc3[N+](=O)[O-])cc([N+](=O)[O-])c2)cc1	NTR1 ag 61 | NTR1 ag conf 67
Cc1ccc(Cn2nc(C)c(C=O)c2Cl)cc1	MC4R antagonist 31 | U2OS cAMP counter inactive | MC4R antag conf inactive
O=C(NC(CCC(O)CO)P(=O)(Oc1ccccc1)Oc1ccccc1)OCc1ccccc1 (stereo not drawn)	none (no result: PG9 Ab binder, MC4R barr agon, NTR1 ag, MC4R antagonist)
CCN(CC)c1ccc(C=C2C(=O)NC(=S)NC2=O)cc1	NTR1 ag 71 | NTR1 ag conf 95
CC1=C2CCC3C(CC[C@]4(C)C(=O)CCC34)[C@@]2(C)CCC1=O (stereo partly drawn)	none (no result: PG9 Ab binder, MC4R barr agon, NTR1 ag, MC4R antagonist)
N#CCC[C@@H]1CC[C@]2(CCCN(Cc3ccccn3)C2)O1	none (no result: PG9 Ab binder, MC4R barr agon, NTR1 ag, MC4R antagonist)
Nc1ccc(Cl)cc1C(=O)c1ccccc1Cl	none
CC12CCC3C(CC=C4CC5(CCC43C)OCCO5)C1CCC2=O (stereo not drawn)	MC4R antagonist 30 | U2OS cAMP counter inactive | MC4R antag conf inactive
C=CCN(CC#CCO)Cc1ccc(OC)cc1OC	none (no result: PG9 Ab binder, MC4R barr agon, NTR1 ag, MC4R antagonist)
CC1CCC(C(C)C)C(OC(=O)Cn2c(COc3ccccc3)[n+](C)c3ccccc32)C1 (stereo not drawn)	MC4R barr agon 29, NTR1 ag 59 | NTR1 ag conf 68 | MC4R barr conf 10 | MOR-DOR barr ag inactive
O=C(CN1C(=O)[C@@H](Cc2ccc(O)cc2)N=C(c2ccccc2)c2ccccc21)NC1CCCCC1	none (no result: PG9 Ab binder, MC4R barr agon, NTR1 ag, MC4R antagonist)
Clc1ccc(COC(Cn2ccnc2)c2ccc(Cl)cc2Cl)cc1 (stereo not drawn)	none
O=C1NC(=O)N(Cc2ccc(F)cc2)C(=O)/C1=C/c1cccs1	NTR1 ag 53, MC4R antagonist 68 | NTR1 ag conf 45 | U2OS cAMP counter inactive | MC4R antag conf inactive
O=C1NC(=O)C(=Cc2ccc(-c3ccc(Cl)cc3)o2)C(=O)N1	NTR1 ag 41, MC4R antagonist 44 (no result: NR1D1 modulator, PG9 Ab binder) | U2OS cAMP counter 41 | MC4R antag conf 68
CC(C)CCNC(=O)c1c(N)n(Cc2ccc3c(c2)OCO3)c2nc3ccccc3nc12	MC4R barr agon 13 | MC4R barr conf 8.4 | MOR-DOR barr ag inactive
O=C1NC(=O)C(=Cc2ccc(Sc3ccccc3)o2)C(=O)N1	NTR1 ag 49 | NTR1 ag conf 90
Clc1ccc(C(c2ccc(Cl)cc2)n2cc[n+](CC(OCc3ccc(Cl)cc3Cl)c3ccc(Cl)cc3Cl)c2)cc1 (stereo not drawn)	MC4R antagonist 61 | U2OS cAMP counter 20 | MC4R antag conf 71
O=c1[nH]c2ccccc2n1C1CCN(CCCC(c2ccc(F)cc2)c2ccc(F)cc2)CC1	NTR1 ag 43 | NTR1 ag conf inactive
CC(NC(=O)OCc1ccccc1)[P+](=O)O (stereo not drawn)	none (no result: PG9 Ab binder, MC4R barr agon, NTR1 ag, MC4R antagonist)
COC1C(O)CC(OC2CC(Oc3cc4cc5c(c(O)c4c(O)c3C)C(=O)[C@@H](OC3CC(OC4CC(OC6CC(C)(O)C(OC(C)=O)C(C)O6)C(O)C(C)O4)C(O)C(C)O3)[C@H]([C@H](OC)C(=O)C(O)[C@H](C)O)C5)OC(C)C2OC(C)=O)OC1C (stereo partly drawn)	none (no result: PG9 Ab binder, MC4R barr agon, NTR1 ag, MC4R antagonist)
O=C1NC(=O)N(Cc2ccccc2Cl)C(=O)/C1=C/c1cccs1	MC4R antagonist 36 | U2OS cAMP counter 16 | MC4R antag conf 30
O=C1NC(=O)C(=Cc2ccc(-c3ccc(F)cc3O)o2)C(=O)N1	MC4R antagonist 53 | U2OS cAMP counter 13 | MC4R antag conf 29
Cc1ccc(-n2c(C)cc(/C=C3/C(=O)NC(=O)N(Cc4ccco4)C3=O)c2C)cc1	none
